Measurements gathered from unrelated publications.
Protocols differ between the studies behind these lines.
Effect on: cell growth or viability

| SMILES | cell line | test | setting | measurement | value |
| --- | --- | --- | --- | --- | --- |
| Nc1nc2c(ncn2COCCO)c(=O)[nH]1 | HEL | – | 72 h | CC50 | > 440 µM |
| COc1ccc(-n2cc(CN3CCN(C(=O)c4c(C)nc5cc(C)ccn45)CC3)nn2)c([N+](=O)[O-])c1 | HeLa | resazurin | – | CC50 | > 100 µM |
| COc1cc(N)c(NS(=O)(=O)c2ccc(N(C)C)cc2)cc1OC | HeLa | XTT | 72 h | IC50 | > 100 µM |
| Cc1nc2ccc(Cl)cn2c1C(=O)N1CCN(Cc2cn(-c3cccc(Cl)c3)nn2)CC1 | HeLa | resazurin | – | CC50 | > 100 µM |
| COc1ccc(NS(=O)(=O)c2ccc(N(C)C=O)cc2)cn1 | HeLa | XTT | 72 h | IC50 | > 100 µM |
| CCOP(=O)(OCC)[C@@H]1C[C@@H](n2cc(-c3nccn3C)nn2)ON1C | HEL | – | 72 h | CC50 | > 100 µM |
| COC(=O)c1cc(N)cc(NS(=O)(=O)c2ccc(OC)cc2)c1 | HeLa | XTT | 72 h | IC50 | 20 µM |
| COc1ccc(-n2cc(CN3CCN(C(=O)c4c(C)nc5ccc(Cl)cn45)CC3)nn2)c([N+](=O)[O-])c1 | HeLa | resazurin | – | CC50 | > 100 µM |
| COc1ccc(S(=O)(=O)Nc2cc(OC)c(NC(=O)CCl)cc2OC)cc1 | HeLa | XTT | 72 h | IC50 | 2.4 µM |
| CCOP(=O)(OCC)[C@@H]1C[C@H](n2cc(C(=O)OC)nn2)ON1C (relative stereo) | HEL | – | 72 h | CC50 | > 100 µM |
| C=CC1=C(C)c2cc3[nH]c(cc4nc(cc5[nH]c(cc1n2)c(C)c5CCC(=O)O)C(CCC(=O)O)=C4C)c(C)c3C=C | RPE-1 | resazurin | 4 h, dark | IC50 | > 100 µM |
| Cc1nc2ccc(Cl)cn2c1C(=O)N1CCN(Cc2cn(-c3ccccc3)nn2)CC1 | HeLa | resazurin | – | CC50 | > 100 µM |
| CCOP(=O)(OCC)[C@@H]1C[C@@H](n2cc(-c3ccccn3)nn2)ON1C (racemic) | HeLa | – | 72 h | CC50 | > 250 µM |
